Assay outcomes (PubChem)
bIAP act – intestinal alkaline phosphatase (bovine) activation | purified bovine IAP, CDP-star luminescence, 30 min; hits give high values; fold of DMSO-control signal, blank-subtracted | activation factor at 20 µM | 0.17% of 200,000 active;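 active means activation factor of 2 or more at 20 µM, a signal rise over negative controls twice the positive control's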
hIAP activ – increases human intestinal alkaline phosphatase activity. activation factor at 10 µM. purified human IAP, CDP-Star luminescence, 30 min; hits give high values; 1 = vehicle-only enzyme, 0 = enzyme-free background. 0.16% of 330,000 active. P09923;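 active means activation factor of the enzyme at least 2-fold when tested at 20 µM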
Target sequence (P09923 whole entry, looked up): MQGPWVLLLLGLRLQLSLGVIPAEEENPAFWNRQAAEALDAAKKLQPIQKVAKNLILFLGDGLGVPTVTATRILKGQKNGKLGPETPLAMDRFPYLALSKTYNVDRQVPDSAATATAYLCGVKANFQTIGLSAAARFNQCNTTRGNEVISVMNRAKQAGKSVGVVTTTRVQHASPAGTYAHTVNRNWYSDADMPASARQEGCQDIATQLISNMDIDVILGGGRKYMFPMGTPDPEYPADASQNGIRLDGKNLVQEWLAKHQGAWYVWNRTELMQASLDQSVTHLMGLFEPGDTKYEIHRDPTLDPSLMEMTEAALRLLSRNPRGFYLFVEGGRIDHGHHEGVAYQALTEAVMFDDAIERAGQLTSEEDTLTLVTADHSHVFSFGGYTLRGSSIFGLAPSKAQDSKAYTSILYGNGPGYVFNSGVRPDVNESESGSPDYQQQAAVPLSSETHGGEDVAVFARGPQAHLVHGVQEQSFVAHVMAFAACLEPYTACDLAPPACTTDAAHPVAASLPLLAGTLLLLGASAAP
mIAP act – mouse IAP activation; muIAP, CDP-Star luminescence, 30 min; hits give high values; 1 = vehicle-only enzyme signal, 0 = enzyme-free wells; activation factor at 10 µM; 0.24% of 330,000 active; AID 2805;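 active means activation factor of at least 2 at 20 µM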
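Assay system: mouse IAP enzyme / Compound: DMSO-dissolved test compounds / Timing: 30 min, room temperature / Measured by: luminescence from enzymatic CDP-Star hydrolysis / Control set: DMSO-only wells, enzyme-free buffer wells as negative control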
hIAP inh – human IAP inhibition; AID 2544; P09923; inhibition, % at 10 µM; purified IAP, CDP-Star luminescence, 30 min; 0.12% of 330,000 active;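 active means inhibition reaching a set limit with compound at 10 µM in the primary screen, cut at about 35% in these data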;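 further: plate controls were DMSO wells with enzyme for no effect and no-enzyme buffer wells for full effect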
bIAP inhibitor – blocks bovine intestinal alkaline phosphatase activity; 190,000 tested, under 10 active; inhibition, % at 20 µM; purified bovine IAP, CDP-star luminescence, 30 min;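 active means over 50% inhibition of intestinal alkaline phosphatase at 20 µM in the single-dose screen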
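Assay system – bovine IAP enzyme · Quantity – bovine IAP at 1/65,000,000 final dilution · Detection – CDP-star luminescence signal · Times – 30 min reaction at room temperature · Also added – CDP-star substrate at 30 µM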
mIAP inh – blocks mouse intestinal alkaline phosphatase | 0.2% of 330,000 active | inhibition, % at 10 µM | AID 2806 | purified mouse IAP, CDP-Star luminescence, 30 min;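 active means inhibition of at least 40% at 10 µM in the primary screen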;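 further: plate controls were DMSO with enzyme for no effect and no enzyme wells for full effect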
hIAP act conf – human IAP activation confirmation; shares compounds with hIAP activ; purified IAP, CDP-Star luminescence, 30 min; hits give low values; activation (%Activity, negative = activation), % at 8.3 µM; 10% of 880 active;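 active means at least twofold enzyme activation in any of six single-dose repeats, which the averaged readout prints as negative percent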
An asterisk follows results filed as active; / = not tested or not shown. In the library only some 0.72% were active in any assay of this set; here they are far more common.

SMILES | bIAP act | hIAP activ | mIAP act | hIAP inh | bIAP inhibitor | mIAP inh | hIAP act conf
CCCCCN1CC(O)=C(c2nc3ccccc3[nH]2)C1=N | 1.1 | 2.1* | 1.3 | -111 | -13 | -30 | -45
COc1cc2c(C(=O)N3CCN(c4cccc(Cl)c4)CC3)cn(CC(C)C)c(=O)c2cc1OC | 1 | 1.3 | 1.1 | -27 | -3 | -11 | /
Cc1ccccc1OCc1nc2c3cnn(C)c3ncn2n1 | 0.7 | 1.1 | 1.1 | -13 | 27 | -7 | /
Cc1cc(C(=O)NNC(=O)COc2c(C)cc(Br)cc2C)n[nH]1 | / | 2.2* | 0.78 | -120 | / | 22 | 0
COc1ccc(NC(=O)CN2C(=O)COc3ccc(S(=O)(=O)N4CCCCC4)cc32)c(OC)c1 | / | 1.2 | 1 | -21 | / | -1 | /
CC(NC(=O)Nc1ccc([N+](=O)[O-])cc1)C(c1ccccc1)N1CCOCC1 (stereo unspecified) | 1.3 | 0.98 | 0.98 | 2 | -30 | 2 | /
Cc1nc(S/C(=C\c2ccc(OCc3ccccc3Cl)cc2)C(=O)O)n[nH]1 | 1.1 | 2.1* | 0.89 | -113 | -10 | 11 | -48
CCc1nn(CC(=O)NC(C)CCc2ccccc2)c(=O)c2cc3cc(F)ccc3n12 (stereo unspecified) | / | 2.2* | 1.1 | -120 | / | -12 | -59
Cn1ncc2c1ncn1nc(CCc3ccccc3)nc21 | 0.7 | 0.61 | 0.92 | 39* | 29 | 8 | -18
Cc1ccc(S(=O)(=O)N2CCOCC2)cc1C(=O)NC(C)CCc1ccccc1 (stereo unspecified) | / | 0.96 | 0.96 | 4 | / | 4 | /
CC(=O)Nc1ccc(NC(=O)CN(c2cccc([N+](=O)[O-])c2)S(C)(=O)=O)cc1 | 1 | 0.92 | 0.96 | 8 | -2 | 4 | /
COc1cc(NC(=O)CN(c2ccc(C)cc2)S(=O)(=O)c2c(C)noc2C)cc(OC)c1 | / | 1.2 | 1.8 | -20 | / | -81 | /
Cn1cc(C(=O)NS(=O)(=O)Nc2ccc(Br)cc2)c2ccccc21 | / | 0.62 | 0.99 | 38* | / | 1 | -7
Cc1nc(-c2ccc(S(=O)(=O)N3CCCN(CCc4ccccc4)CC3)s2)cs1 | / | 2.3* | 0.87 | -127 | / | 13 | -3
NC(=S)N/N=C/c1cccc(O)c1O | 1.3 | 2.2* | 1 | -115 | -28 | -2 | 5
O=Nc1[nH]c(=O)c(/C=C(\O)c2ccccc2)nc1NO | / | 2.1* | 0.85 | -113 | / | 15 | -85*
CSCCC(NC(=O)c1ccccc1Br)C(=O)NNC(=O)c1csc(N2CCOCC2)n1 (stereo unspecified) | / | 2.1* | 0.94 | -110 | / | 6 | -6
Cn1c(/C(C#N)=C(\O)c2ccc(Br)s2)nc2ccccc21 | / | 0.53 | 0.95 | 47* | / | 5 | 27
CC(C)OCCCNC(=O)COc1ccc2oc3c(c2c1)CCCC3 | / | 1 | 1.1 | -3 | / | -10 | /
COc1ccccc1/C=C/C=N/n1c(-c2cc(C)[nH]n2)n[nH]c1=S | 1 | 2.1* | 1 | -111 | 0 | -1 | 11
O=C(COc1ccc2ccccc2c1Br)N1CCCCC1 | / | 0.64 | 0.95 | 36* | / | 5 | -50*
CCCCCCCn1c(=N)n(CC(=O)c2ccco2)c2ccccc21 | 1 | 0.63 | 0.94 | 37* | 1 | 6 | -50*
O=C(NCCCc1ccccc1)c1ccc(CS(=O)Cc2ccc(Cl)cc2)o1 (stereo unspecified) | / | 0.61 | 0.94 | 39* | / | 6 | -22
Cc1cc(C(=O)NNC(=O)CCCCC(=O)NNC(=O)c2cc(C)[nH]n2)n[nH]1 | 0.8 | 3.5* | 0.73 | -254 | 20 | 27 | -79
CCOC(=O)c1cc(-c2ccccc2)n(CC(=O)Nc2cc(OC)cc(OC)c2)c1C | 0.5 | 1.2 | 2.2* | -17 | / | -116 | /
SMILES | bIAP act | hIAP activ | mIAP act | hIAP inh | bIAP inhibitor | mIAP inh | hIAP act conf
CCN(CC)S(=O)(=O)c1ccc2c(c1)c(=O)c(C(=O)NCc1ccco1)cn2C | 1.2 | 1.2 | 0.91 | -25 | -22 | 9 | /
CC1CC(C)CN(C(=O)C2CCN(C(=O)Nc3ccccc3)CC2)C1 (stereo unspecified) | / | 0.95 | 1.1 | 5 | / | -10 | /
Cc1nn(-c2ccccc2)nc1CNS(C)(=O)=O | / | 0.98 | 0.95 | 2 | / | 5 | /
CC1=NN(Cc2ccccc2)C(=O)/C1=C\c1ccc(N(C)C)cc1 | 0.6 | 0.63 | 0.77 | 37* | 39 | 23 | 66
O=C(NNc1ncnc2c1cnn2-c1cccc(Cl)c1)c1ccco1 | / | 3.4* | 1 | -236 | / | -3 | -42
O=C(C[n+]1ccc(-c2ccccc2)cc1)Nc1ccc([N+](=O)[O-])cc1 | / | 0.81 | 0.91 | 19 | / | 9 | /
CC(Oc1ccc(F)cc1)C(=O)Oc1ccc(N(C)S(=O)(=O)c2ccccc2)cc1 (stereo unspecified) | / | 1.2 | 1.1 | -17 | / | -8 | /
CS(=O)(=O)c1ccc(Cl)c(NC(=O)Cc2c(Cl)cccc2Cl)c1 | 0.9 | 1.1 | 1 | -10 | 12 | 0 | /
O=C(N/N=C\c1ccc(O)c([N+](=O)[O-])c1)C1COc2ccccc2O1 (stereo unspecified) | / | 1.1 | 0.96 | -10 | / | 4 | /
O=C(O)/C(=C\c1ccccc1)c1ccc2ccccc2c1 | / | 0.62 | 1.1 | 38* | / | -5 | 6
CCOC(=O)N1CCC(NC(=O)c2ccc3c(c2)N(Cc2ccc(C)cc2)CCS3)CC1 | 1 | 1 | 1.2 | 0 | -4 | -23 | /
COCCNS(=O)(=O)c1ccc2c(c1)oc(=O)c1cc(S(=O)(=O)NCCOC)ccc12 | 1 | 1.1 | 1 | -11 | -2 | 0 | /
Cc1ccccc1OCC(=O)OCC(=O)Nc1cc(S(=O)(=O)N2CCCCC2)ccc1Cl | / | 0.97 | 1 | 2 | / | 0 | /
COc1cccc(-c2nc(CS(=O)(=O)CC(=O)Nc3cc(OC)ccc3OC)c(C)o2)c1 | / | 0.64 | 0.97 | 36* | / | 3 | 31
CC1Cn2c(nnc2C23CC4CC(CC(C4)C2)C3)S1 (stereo unspecified) | 1.1 | 2* | 0.97 | -104 | -6 | 3 | 95
CC1Cn2c(nnc2-c2ccc(F)cc2)S1 (stereo unspecified) | 1 | 1 | 1.1 | 0 | 4 | -10 | /
COCCCNC(=O)C[C@H]1C[C@H](C(=O)N2CCOCC2)[C@@]2(CCC3CCCC3)c3[nH]c4ccc(Cl)cc4c3CCN2C1=O | / | / | 1.2 | / | / | -16 | /
CCn1cnc2sc(C(=O)O)c(C)c2c1=O | 0.9 | 3.9* | 1.1 | -290 | 12 | -14 | 64
O=C(NCc1ccccn1)C(=O)Nc1nc(-c2ccccc2)cs1 | / | 2.2* | 1 | -116 | / | -5 | -60
Cc1ccc(CN2CCC(C(=O)Nc3cccc(-c4cccc(F)c4)c3)CC2)o1 | / | 2.2* | 2.4* | -122 | / | -142 | 2
Cc1cc(Cl)ccc1NC(=O)C(=O)N/N=C/c1ccc2c(c1)OCO2 | / | 1.1 | 0.97 | -11 | / | 3 | /
Cc1cccc(-n2cnc(C(=O)NNC(=S)Nc3ccc(Cl)cc3)c2)n1 | 1.2 | 2* | 0.85 | -102 | -18 | 15 | 1
C=CCn1c(-c2ccc(OC)cc2)nc2ccccc21 | 0.9 | 0.99 | 0.93 | 1 | 13 | 7 | /
